ChEMBL document CHEMBL2440012, “Design, synthesis and anticonvulsant properties of new N-Mannich bases derived from 3-phenylpyrrolidine-2,5-diones” (Bioorg Med Chem, 2013)
The source made the active and inactive calls. The calls are words filed in the database; no cut-off is given here.

Columns and labels:
[1] = system: Mus musculus; experiment: Anticonvulsant activity in albino CF1 mouse assessed as assessed as protection against 6 Hz psychomotor seizure at 100 mg/kg, ip after 2 hrs by minimal clonic seizure test; type: functional; conditions: route intraperitoneal
Method in brief: (§1)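 Male CF-1 mice, groups of four, dosed ip in 0.5% methylcellulose/water suspension, then challenged by 6-Hz corneal stimulation at 32 mA (0.2 ms pulses, 3 s, constant current) at 0.25, 0.5, 1, 2 or 4 h; count of mice out of four protected from stunned posture/clonic seizure.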

[2] = system: Mus musculus; experiment: Neurotoxicity in albino CF1 mouse assessed as minimum motor impairment at 300 mg/kg, ip measured after 4 hrs by rotorod test; type: toxicity, organism-based; design: dose 300 mg/kg, route intraperitoneal; conditions: in vivo
Method in brief: (§2)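 Male CF-1 mice given ip suspension in 0.5% methylcellulose/water at 30, 100 and 300 mg/kg; MES, scPTZ (pentylenetetrazole 85 mg/kg sc, CD97 dose for clonic seizures ≥5 s) and rotarod (inability to hold balance 1 min in each of three trials) assessed at 0.5 and 4 h; value is minimum dose active in half or more animals.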

[3] = system: Mus musculus; experiment: Anticonvulsant activity in albino CF1 mouse assessed as assessed as protection against 6 Hz psychomotor seizure at 100 mg/kg, ip after 4 hrs by minimal clonic seizure test; type: functional; conditions: route intraperitoneal; method in brief: as §1
[4] = system: Mus musculus; experiment: Anticonvulsant activity in albino CF1 mouse assessed as protection against subcutaneous pentylenetetrazole-induced convulsion at 300 mg/kg, ip measured after 0.5 hrs; type: functional, organism-based; design: dose 300 mg/kg; method in brief: as §2
[5] = system: Mus musculus; experiment: Anticonvulsant activity in ip dosed albino CF1 mouse assessed as protection against maximal electroshock-induced seizures in half or more animals measured after 4 hrs; type: functional; conditions: read-out: MED; method in brief: as §2
[6] = system: Mus musculus; experiment: Anticonvulsant activity in ip dosed albino CF1 mouse assessed as protection against maximal electroshock-induced seizures in half or more animals measured after 0.5 hr; type: functional; conditions: read-out: MED; method in brief: as §2
[7] = system: Mus musculus; experiment: Neurotoxicity in albino CF1 mouse assessed as minimum motor impairment at 300 mg/kg, ip measured after 0.5 hr by rotorod test; type: toxicity, organism-based; design: dose 300 mg/kg, route intraperitoneal; conditions: in vivo; method in brief: as §2
[8] = system: Mus musculus; experiment: Anticonvulsant activity in albino CF1 mouse assessed as assessed as protection against 6 Hz psychomotor seizure at 100 mg/kg, ip after 0.5 hr by minimal clonic seizure test; type: functional; conditions: route intraperitoneal; method in brief: as §1
[9] = system: Mus musculus; experiment: Anticonvulsant activity in albino CF1 mouse assessed as protection against subcutaneous pentylenetetrazole-induced convulsion at 300 mg/kg, ip measured after 4 hrs; type: functional, organism-based; design: dose 300 mg/kg; method in brief: as §2
[10] = system: Mus musculus; experiment: Anticonvulsant activity in albino CF1 mouse assessed as assessed as protection against 6 Hz psychomotor seizure at 100 mg/kg, ip after 0.25 hr by minimal clonic seizure test; type: functional; conditions: route intraperitoneal; method in brief: as §1
[11] = system: Mus musculus; experiment: Anticonvulsant activity in albino CF1 mouse assessed as assessed as protection against 6 Hz psychomotor seizure at 100 mg/kg, ip after 1 hr by minimal clonic seizure test; type: functional; conditions: route intraperitoneal; method in brief: as §1
[12] = system: Rattus norvegicus; experiment: Anticonvulsant activity in albino Sprague-Dawley rat assessed as protection against maximal electroshock-induced seizures at 30 mg/kg, po measured after 0.5 hr; type: functional
Method in brief: (§3)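 Male Sprague-Dawley rats, four per group, dosed p.o. at 30 mg/kg in 0.5% methylcellulose/water suspension; MES test at 0.25, 0.5, 1, 2 and 4 h, motor impairment examined in parallel; number of rats out of four protected.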

[13] = system: Rattus norvegicus; experiment: Anticonvulsant activity against […] subcutaneous pentylenetetrazole-induced convulsion in po dosed albino Sprague-Dawley rat assessed as time to peak effect; type: functional
[14] = system: Rattus norvegicus; experiment: Anticonvulsant activity against maximal electroshock-induced seizures in po dosed albino Sprague-Dawley rat assessed as time to peak effect; type: functional
[15] = system: Rattus norvegicus; experiment: Anticonvulsant activity in albino Sprague-Dawley rat assessed as protection against maximal electroshock-induced seizures at 30 mg/kg, po measured after 0.25 hr; type: functional; method in brief: as §3
[16] = system: Rattus norvegicus; experiment: Anticonvulsant activity in albino Sprague-Dawley rat assessed as protection against maximal electroshock-induced seizures at 30 mg/kg, po measured after 4 hrs; type: functional; method in brief: as §3
[17] = system: Mus musculus; experiment: Neurotoxicity in ip dosed albino CF1 mouse assessed as minimum motor impairment in half or more animals measured after 4 hrs by rotorod test; type: toxicity, organism-based; conditions: in vivo; method in brief: as §2
[18] = system: Rattus norvegicus; experiment: Anticonvulsant activity in albino Sprague-Dawley rat assessed as protection against maximal electroshock-induced seizures at 30 mg/kg, po measured after 2 hrs; type: functional; method in brief: as §3
[19] = system: Rattus norvegicus; experiment: Protection index, ratio of TD50 for neurotoxicity in po dosed albino Sprague-Dawley rat by rotorod test to ED50 for anticonvulsant activity in po dosed albino Sprague-Dawley rat by MES test; type: functional
[20] = system: Rattus norvegicus; experiment: Anticonvulsant activity in po dosed albino Sprague-Dawley rat assessed as protection against subcutaneous pentylenetetrazole-induced convulsion; type: functional
[21] = Neurotoxicity in po dosed albino Sprague-Dawley rat assessed as minimum motor impairment by rotorod test; type: toxicity, organism-based; conditions: in vivo
[22] = system: Mus musculus; experiment: Neurotoxicity in ip dosed albino CF1 mouse assessed as minimum motor impairment in half or more animals measured after 0.5 hrs by rotorod test; type: toxicity, organism-based; conditions: in vivo; method in brief: as §2
[23] = system: Rattus norvegicus; experiment: Anticonvulsant activity in albino Sprague-Dawley rat assessed as protection against maximal electroshock-induced seizures at 30 mg/kg, po measured after 1 hr; type: functional; method in brief: as §3
[24] = system: Rattus norvegicus; experiment: Neurotoxicity in po dosed albino Sprague-Dawley rat assessed as time to peak effect by rotorod test; type: toxicity, organism-based; conditions: in vivo
[25] = system: Mus musculus; experiment: Anticonvulsant activity in albino CF1 mouse assessed as protection against maximal electroshock-induced seizures at 300 mg/kg, ip measured after 0.5 hr; type: functional, organism-based; design: dose 300 mg/kg; method in brief: as §2
[26] = system: Mus musculus; experiment: Anticonvulsant activity in albino CF1 mouse assessed as protection against maximal electroshock-induced seizures at 300 mg/kg, ip measured after 4 hrs; type: functional, organism-based; design: dose 300 mg/kg; method in brief: as §2
[27] = system: Mus musculus; experiment: Anticonvulsant activity against 6 Hz psychomotor seizure in ip dosed albino CF1 mouse assessed as time to peak effect by minimal clonic seizure test; type: functional
[28] = Neurotoxicity in ip dosed albino CF1 mouse by rotorod test; type: toxicity, organism-based; conditions: in vivo
[29] = system: Mus musculus; experiment: Neurotoxicity in ip dosed albino CF1 mouse assessed as time to peak effect by rotorod test; type: toxicity, organism-based; conditions: in vivo
[30] = system: Rattus norvegicus; experiment: Protection index, ratio of TD50 for neurotoxicity in po dosed albino Sprague-Dawley rat by rotorod test to ED50 for anticonvulsant activity in po dosed albino Sprague-Dawley rat by scPTZ test; type: functional
Method in brief: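 Male Sprague-Dawley rats, compound suspended in 0.5% methylcellulose/water and given orally; tested at the time of peak effect. scPTZ: 70 mg/kg pentylenetetrazole sc; the end-point is clonic seizures lasting at least 5 s. Rotarod: motor impairment is failure to keep balance for 1 min in each of three trials. Groups of at least eight rats received several doses until at least three points fell within 10–90% effect. ED50, TD50 and 95% confidence intervals were derived by regression; PI = TD50/ED50.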

[31] = system: Rattus norvegicus; experiment: Anticonvulsant activity in po dosed albino Sprague-Dawley rat assessed as protection against maximal electroshock-induced seizures; type: functional
[32] = system: Mus musculus; experiment: Anticonvulsant activity in ip dosed albino CF1 mouse assessed as protection against subcutaneous pentylenetetrazole-induced convulsion in half or more animals measured after 0.5 hr; type: functional; conditions: albino CF1, 0.5 h, read-out: MED; method in brief: as §2
[33] = system: Mus musculus; experiment: Anticonvulsant activity in ip dosed albino CF1 mouse assessed as protection against subcutaneous pentylenetetrazole-induced convulsion in half or more animals measured after 4 hrs; type: functional; conditions: albino CF1, 4 h, read-out: MED; method in brief: as §2
[34] = system: Mus musculus; experiment: Anticonvulsant activity against 6 Hz psychomotor seizure in ip dosed albino CF1 mouse by minimal clonic seizure test; type: functional
[35] = system: Mus musculus; experiment: Toxicity in albino CF1 mouse assessed as diarrhea at 300 mg/kg, ip measured after 4 hrs by rotorod test; type: organism-based; design: dose 300 mg/kg, route intraperitoneal; conditions: in vivo

Structure (SMILES): O=C1CC(c2ccccc2)C(=O)N1CN1CCC(Cc2ccccc2)CC1 (racemic)
- Activity [1]: 25%
- Activity [2]: Non-toxic
- Activity [3]: 0%
- Activity [4]: inactive
- minimal effective dose [5]: 300 mg/kg
- minimal effective dose [6]: 100 mg/kg
- Activity [7]: Non-toxic
- Activity [8]: 0%
- Activity [9]: inactive
- Activity [10]: 0%
- Activity [11]: 25%

Structure (SMILES): O=C1NC(=O)C(c2ccccc2)(c2ccccc2)N1 [PHENYTOIN]
- Activity [12]: 100%
- Time [13]: 1 h
- Activity [4]: inactive
- minimal effective dose [5]: 30 mg/kg
- Time [14]: 1 h
- minimal effective dose [6]: 30 mg/kg
- Activity [15]: 25%
- Activity [16]: 75%
- Activity [9]: inactive
- MED [17]: 100 mg/kg
- Activity [18]: 75%
- Ratio TD50/ED50 [19]: >3.6
- ED50 [20]: > 500 mg/kg
- TD50 [21]: > 100 mg/kg
- MED [22]: 100 mg/kg
- Activity [23]: 75%
- Time [24]: 1 h

Structure (SMILES): COc1ccccc1N1CCN(CN2C(=O)CC(c3cccc(Cl)c3)C2=O)CC1 (racemic)
- Activity [4]: inactive
- Activity [9]: inactive
- MED [17]: 300 mg/kg
- MED [22]: 300 mg/kg
- Activity [25]: inactive
- Activity [26]: inactive

Structure (SMILES): O=C1CC(c2ccc(Cl)cc2)C(=O)N1CN1CCN(c2ccccc2Cl)CC1 (racemic)
- Activity [4]: inactive
- Activity [9]: inactive
- MED [17]: 300 mg/kg
- MED [22]: 300 mg/kg
- Activity [25]: inactive
- Activity [26]: inactive

Structure (SMILES): CC[C@@H](C(N)=O)N1CCCC1=O
- Time [27]: 1 h
- TD50 [28]: > 500 mg/kg
- Time [29]: 1 h

Structure (SMILES): CCC1(C)CC(=O)NC1=O (stereo unspecified) [ETHOSUXIMIDE]
- Activity [2]: Non-toxic
- Time [13]: 1 h
- Time [14]: 1 h
- Activity [7]: Non-toxic
- Ratio TD50/ED50 [30]: >2.99
- TD50 [21]: > 500 mg/kg
- Activity [25]: inactive
- ED50 [31]: > 500 mg/kg
- Activity [26]: inactive
- minimal effective dose [32]: 100 mg/kg
- Time [24]: 1 h
- minimal effective dose [33]: 300 mg/kg

Structure (SMILES): O=C1CC(c2ccccc2)C(=O)N1CN1CCN(c2ncccn2)CC1 (racemic)
- Activity [1]: 50%
- Activity [2]: Non-toxic
- Activity [12]: inactive
- Activity [3]: 0%
- Activity [4]: inactive
- Time [27]: 1 h
- Activity [15]: inactive
- Activity [7]: Non-toxic
- Activity [8]: 50%
- Activity [16]: inactive
- Activity [9]: inactive
- Activity [18]: inactive
- Activity [10]: 75%
- ED50 [34]: 103 mg/kg
- Activity [25]: inactive
- Activity [26]: inactive
- Time [29]: 1 h
- Activity [11]: 50%
- Activity [23]: inactive

Structure (SMILES): O=C1CC(c2cccc(Cl)c2)C(=O)N1CN1CCN(c2cccc(C(F)(F)F)c2)CC1 (racemic)
- Activity [4]: inactive
- minimal effective dose [5]: 100 mg/kg
- minimal effective dose [6]: 100 mg/kg
- Activity [9]: inactive
- MED [17]: 300 mg/kg
- MED [22]: 300 mg/kg

Structure (SMILES): O=C1CC(c2ccc(Cl)cc2)C(=O)N1CN1CCC(Cc2ccccc2)CC1 (racemic)
- Activity [1]: 75%
- Activity [2]: Non-toxic
- Activity [3]: 25%
- Activity [4]: inactive
- minimal effective dose [5]: 100 mg/kg
- Activity [7]: Non-toxic
- Activity [8]: 0%
- Activity [9]: inactive
- Activity [10]: 0%
- Activity [25]: inactive
- Activity [11]: 0%

Structure (SMILES): CCCC(CCC)C(=O)O [VALPROIC ACID]
- Time [13]: 1 h
- Time [14]: 1 h
- ED50 [20]: 646 mg/kg
- Time [24]: 1 h

Structure (SMILES): O=C1CC(c2ccccc2Cl)C(=O)N1CN1CCN(c2ncccn2)CC1 (racemic)
- Activity [12]: inactive
- Activity [4]: inactive
- minimal effective dose [5]: 100 mg/kg
- Activity [15]: inactive
- Activity [7]: Non-toxic
- Activity [16]: inactive
- Activity [9]: inactive
- Activity [18]: inactive
- Activity [25]: inactive
- MED [35]: 300 mg/kg
- Activity [23]: inactive
